Screening data as filed in PubChem BioAssay.
OX1R antag-1 – human HCRTR1 antagonism. CHO/OX1R cells, Fluo-8 calcium fluorescence, orexin A. inhibition, % at 5 µM. 0.43% of 330,000 active;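 active = inhibition above its plate's threshold, mean inhibition of all tested compounds on the plate plus 3 SD, cut at about 37% in these data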
Target sequence (O43613 whole entry, looked up): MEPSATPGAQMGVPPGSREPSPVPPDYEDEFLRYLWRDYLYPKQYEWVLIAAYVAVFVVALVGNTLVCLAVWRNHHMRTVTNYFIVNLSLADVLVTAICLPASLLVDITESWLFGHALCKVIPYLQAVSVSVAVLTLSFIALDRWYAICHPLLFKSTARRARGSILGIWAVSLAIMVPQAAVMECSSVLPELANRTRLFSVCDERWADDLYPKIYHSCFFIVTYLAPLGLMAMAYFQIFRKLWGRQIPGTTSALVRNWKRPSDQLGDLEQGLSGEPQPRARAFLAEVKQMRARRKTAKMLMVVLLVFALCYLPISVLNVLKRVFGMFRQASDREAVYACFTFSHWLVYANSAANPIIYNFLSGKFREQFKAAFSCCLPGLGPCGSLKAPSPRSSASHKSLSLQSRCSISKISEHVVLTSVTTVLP
GPR7 antagonist – human neuropeptides B/W receptor 1 antagonism. P48145. GPR7-expressing cells, fluorescence antagonist assay. inhibition, % at 4.4 µM. 1.1% of 290,000 active; in the data active = inhibition above about 16%, passing the limit was not always enough;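 note: cells stimulated with the agonist NPW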
CHO parental Ca – counter-screen for OX1R antagonists: effect in parental CHO cells; parental CHO-K1, ATP-induced calcium, Fluo-8 fluorescence; inhibition, % at 5.6 µM; 0.63% of 330,000 active; AID 463079;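 active = inhibition above that plate's mean sample inhibition plus 3 SD, cut at about 26% in these data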
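Test system: untransfected parental CHO cell line. Compound: one dose, 5.6 µM nominal. Detection: intracellular calcium via Fluo-8 no-wash fluorescent dye. Measure: % inhibition. Benchmarks: ATP-challenged DMSO wells low, unchallenged DMSO wells high.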
OX1R antag-2 – antagonists of human orexin 1 receptor (OX1R); O43613; 1.8% of 330,000 active; OX1R-expressing cells, FRET antagonist read-out; inhibition, % at 6.6 µM; in the data active = inhibition mostly above about 38%, no sharp cut-off; inactive = mostly below about 40%
GalR3 antagonist – human GalR3 antagonism | inhibition, % at 3 µM | O60755 | 0.44% of 360,000 active | HEK293 GalR3-CNG cAMP membrane potential fluorescence; galR3 body fused to GalR1 C-terminus;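 active = inhibition above the screen-wide average plus 3 SD, cut at about 13% in these data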;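 note: forskolin and galanin both at EC90 stimulate the cells; cAMP rise reported by CNG channel membrane potential dye signal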
Large screens that a line does not name were inactive. An excerpt weighted towards active compounds, which were near 3.1% of everything screened.

Cc1ccccc1OCCn1cc(/C(N)=N/O)c2ccccc21	none
Nc1ccc2oc(-c3cc(Br)ccc3Cl)nc2c1	OX1R antag-2 47.3 (no result: GalR3 antagonist)
NC(=O)CN1CCN(CCN2C(=O)c3cccc4cccc(c34)C2=O)CC1	OX1R antag-2 42
CCNC(=O)NC(=O)C(C)OC(=O)c1cccn1C (stereo not given)	none
COc1ccc(O)c(CNn2c(-c3ccc(Br)cc3)nc3ccccc3c2=O)c1	OX1R antag-2 44
Cc1cccc(-c2cc(=O)c(C(=O)O)cn2-c2ccc(F)cc2F)c1	OX1R antag-2 58 (no result: GPR7 antagonist)
O=[N+]([O-])c1cnccc1Nc1cccc(F)c1	OX1R antag-2 75
Cc1cc(C)c(C(=O)NC2CCCc3c2cnn3-c2cccc(C)c2C)o1 (stereo not given)	OX1R antag-2 59
CN1c2ccccc2C(C)(C)C12C=Cc1cc(O)ccc1O2 (stereo not given)	CHO parental Ca 56
CN(C)CCCN=c1cc(-c2ccccc2)oc2ccc(Cl)cc12	none (no result: OX1R antag-1, CHO parental Ca, OX1R antag-2)
COc1ccc(/C=C/C(=O)NCC(=O)N2CCC(N(C)CCN3CCOCC3)CC2)cc1OC	none
CC(C)CC1(C)NC(=O)N(Cc2cc([N+](=O)[O-])cc3c2OCOC3)C1=O (stereo not given)	none
COc1ccccc1NNC(=O)C(O)(c1ccccc1)c1ccccc1	none
CC(=O)/C(N=Nc1ccc(C(=O)O)cc1[N+](=O)[O-])=C(\C)O	OX1R antag-2 40.6
COc1cc(/C=C(\C#N)c2nc3ccccc3[nH]2)ccc1OC(=O)c1ccco1	OX1R antag-2 71
O=C(/C=C/c1ccccc1[N+](=O)[O-])N1CCCCC1	none
COc1ccc(CCNC(=O)c2ccc([N+](=O)[O-])cc2Cl)cc1OC	OX1R antag-2 71.3 (no result: GPR7 antagonist)
O=C(COC(=O)Cc1ccc([N+](=O)[O-])cc1)NCc1ccc2c(c1)OCO2	none (no result: GPR7 antagonist)
C/C(O)=c1/cnc2nc3ccccc3n2c1=O	none
O=C(CN1C(=O)c2cccc3cccc(c23)C1=O)N1CCCCCC1	OX1R antag-2 56
COC(=O)c1cccc(NC(=O)Nc2ccc(Cl)cc2)c1	CHO parental Ca 45.9
COc1cccc(C(=O)Oc2cc3c4c(c2)C(C)=CC(C)(C)N4C(=O)C3=O)c1	GalR3 antagonist 24
CCOc1ccccc1OCC(=O)Nc1ccc(N2CCCCC2)cc1	GPR7 antagonist 16.6
COc1ccc(OC)c(CNn2c(-c3ccccc3F)nc3ccccc3c2=O)c1	none
COc1cc(NC(=O)c2cc3ccccc3cc2O)c(OC)cc1Cl	CHO parental Ca 36.3, OX1R antag-2 34.1
COc1ccc(C(=O)Cc2cc3ccccc3oc2=O)cc1	none
O=C(N/N=C/c1ccc2ncccc2c1)c1cccc([N+](=O)[O-])c1	OX1R antag-2 72
c1ccc2c(c1)CCN(c1nc3ccccc3n3cnnc13)C2	OX1R antag-2 52.7
COc1ccc(OC)c(S(=O)(=O)Nc2cccc3ccccc23)c1	none (no result: GPR7 antagonist)
CCN(Cc1ccc(O)cc1)CC1CCCN(CCc2cccc(F)c2)C1 (stereo not given)	none
Cc1ccc(-n2nnnc2SCC(=O)NC(C(=O)O)(c2ccccc2)c2ccccc2)cc1C	OX1R antag-2 57.4
NC(=O)c1ncn([C@@H]2O[C@H](C(=O)N[C@H](Cc3c[nH]c4ccccc34)C(=O)N3CCN(CC(=O)N4CCCC4)CC3)[C@@H](O)[C@H]2O)n1	none (no result: OX1R antag-1, GPR7 antagonist, CHO parental Ca, OX1R antag-2)
Cc1nc2ccc(NS(=O)(=O)c3cccc([N+](=O)[O-])c3)cc2s1	CHO parental Ca 30 (no result: GPR7 antagonist)
C=CC[C@@H](Cc1ccc(F)cc1)C(=O)OC[C@@H]1CCCN1C(=O)[C@H](CC=C)CC(=O)N[C@H](CO)Cc1ccccc1	OX1R antag-1 101, OX1R antag-2 64 (no result: GPR7 antagonist)
COc1cccc(CN2CCNC(=O)C2CC(=O)N(C)Cc2nc(C)cs2)c1OC (stereo not given)	none (no result: OX1R antag-1, CHO parental Ca, OX1R antag-2)
O=[N+]([O-])c1ccccc1Nc1cccc(F)c1	none (no result: OX1R antag-1, GPR7 antagonist, CHO parental Ca, OX1R antag-2)
O=C(/C=C/c1ccc([N+](=O)[O-])s1)N1CCCC1	OX1R antag-2 52
CCC(=O)C1CCCN(C(=O)CCc2nnc(-c3ccc(C(C)=O)s3)o2)C1 (stereo not given)	OX1R antag-2 38
Nc1ccc(Sc2cnn(-c3ccccc3)c(=O)c2Cl)cc1	none
Cc1ccc(C(=O)NCC(=O)NCCCc2ccccc2)cc1	none
O=C(Cn1nnc(-c2ccccc2NC(=O)c2ccccc2F)n1)NC1CCCC1	CHO parental Ca 32.2
O=C(CSc1nc2ccccc2s1)CSc1nc2ccccc2s1	OX1R antag-2 45.3
Cc1ccc2nc(CSc3nnc4ccccn34)cc(=O)n2c1	GPR7 antagonist 17.1
Cc1ccc(-c2csc(=Nc3cccnc3)n2CCCN2CCCC2=O)cc1C	OX1R antag-2 64
COc1ccc(-c2cc(C(=O)OCc3ccccn3)c3ccccc3n2)cc1	none
COc1ccc(NC(=O)C2CCN(C(=O)Cc3ccccc3)CC2)c(OC)c1	none
COc1ccccc1C(=O)Nc1ccc(Cc2ccncc2)cc1	none
COc1ccccc1C(=O)NC(=O)CSc1nnnn1C	none (no result: GPR7 antagonist)
O=C(Nc1cccnc1)c1ccc([N+](=O)[O-])s1	OX1R antag-2 52.6 (no result: GPR7 antagonist)
Cc1cc(C(=O)CSc2nnc(-c3ccccc3)o2)c(C)n1CC1COc2ccccc2O1 (stereo not given)	none
Cc1ccc(-c2csc(=Nc3cccnc3)n2CCCn2ccnc2)cc1C	none
O=C(NC1CC2CCCC(C1)N2C(=O)Nc1ccc(Cl)c(C(F)(F)F)c1)C1CC1 (stereo not given)	none
O=c1oc2c3c(nn2c2ccccc12)CCCC3	OX1R antag-2 67
CCCSc1cc(NCCOC(=O)CCC)c([N+](=O)[O-])c2nonc12	OX1R antag-2 66.4
CN1CCN(c2ccc(Nc3ccnc4cc(Cl)ccc34)cc2)CC1	none
Fc1ccccc1CSc1nncn1NCc1cccs1	GPR7 antagonist 19
CCc1ccc(C(=O)CN2C(=O)C(C)N(c3ccc(C)cc3)C2=O)cc1 (stereo not given)	none
CN(C)c1ccc(/C=C/C(=O)c2cccnc2)cc1	OX1R antag-1 68, CHO parental Ca 49
O=C1c2ccc([N+](=O)[O-])cc2C(=O)N1Cc1cccnc1	OX1R antag-2 77
CCOc1ccccc1NCc1cc(=O)oc2cc(C)ccc12	OX1R antag-2 47
O=C(Nc1ccncc1)c1cccc(S(=O)(=O)N2CCCC2)c1	none
Cc1cccc(OCc2n(CC(=O)OC3CC(C)CCC3C(C)C)c3ccccc3[n+]2C)c1 (stereo not given)	OX1R antag-1 47.6, GPR7 antagonist 61.1, CHO parental Ca 50.6 (no result: GalR3 antagonist)
Cc1nc2ccc(NS(=O)(=O)c3ccc4c(c3)OCCO4)cc2s1	OX1R antag-1 45, GalR3 antagonist 102
CCn1c(/C=C/c2ccccc2)nc2ccccc21	OX1R antag-2 47.6
